Laboratory results from ChEMBL document CHEMBL3585281, “Antibacterial Labdane Diterpenoids from Vitex vestita” (2015).
In brackets after ≈: the same amount, converted by molar mass.

Legend:
Assay type in all cases: functional
[1] = system: Staphylococcus intermedius; assay: Antibacterial activity against Staphylococcus intermedius N987 after 18 hrs by agar dilution method; settings: N987, 18 h
Method in brief: (§1)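 Agar-dilution MIC against Gram-positive strains. Compounds in DMSO, geometric dilutions giving final 100−0.75 mg/L in Mueller Hinton agar. Strains grown 18 h at 37 °C in trypticase soy broth, diluted in sterile water, spotted by Steers inoculator (about 1000 UFC/spot). Plates incubated 18 h at 37 °C; DMSO blank; ofloxacin positive control. MIC = lowest concentration with no visible growth.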

Enterococcus durans = assay: Antibacterial activity against Enterococcus durans CIP 104999 after 18 hrs by agar dilution method; settings: CIP 104999, 18 h; method in brief: as §1
[2] = system: Enterococcus casseliflavus; assay: Antibacterial activity against Enterococcus casseliflavus N487 after 18 hrs by agar dilution method; settings: N487, 18 h; method in brief: as §1
Enterococcus faecium [3] = assay: Antibacterial activity against Enterococcus faecium N507 after 18 hrs by agar dilution method; settings: N507, 18 h; method in brief: as §1
Enterococcus faecalis [4] = assay: Antibacterial activity against Enterococcus faecalis N518 after 18 hrs by agar dilution method; settings: N518, 18 h; method in brief: as §1
Enterococcus faecium [5] = assay: Antibacterial activity against Enterococcus faecium CIP 103014 after 18 hrs by agar dilution method; settings: CIP 103014, 18 h; method in brief: as §1
Listeria innocua = assay: Antibacterial activity against Listeria innocua E044 after 18 hrs by agar dilution method; settings: E044, 18 h; method in brief: as §1
Bacillus spizizenii = assay: Antibacterial activity against Bacillus subtilis ATCC 6633 after 18 hrs by agar dilution method; settings: ATCC 6633, 18 h; method in brief: as §1
Listeria monocytogenes [6] = assay: Antibacterial activity against Listeria monocytogenes N851 after 18 hrs by agar dilution method; settings: N851, 18 h; method in brief: as §1
Enterococcus faecium [7] = assay: Antibacterial activity against Enterococcus faecium N490 after 18 hrs by agar dilution method; settings: N490, 18 h; method in brief: as §1
[8] = system: Staphylococcus saprophyticus; assay: Antibacterial activity against Staphylococcus saprophyticus E260 after 18 hrs by agar dilution method; settings: E260, 18 h; method in brief: as §1
Corynebacterium striatum = assay: Antibacterial activity against Corynebacterium striatum N840 after 18 hrs by agar dilution method; settings: N840, 18 h; method in brief: as §1
Bacillus cereus [9] = assay: Antibacterial activity against Bacillus cereus N349 after 18 hrs by agar dilution method; settings: N349, 18 h; method in brief: as §1
Bacillus cereus [10] = assay: Antibacterial activity against Bacillus cereus CIP 6624 after 18 hrs by agar dilution method; settings: CIP 6624, 18 h; method in brief: as §1
[11] = system: Enterococcus casseliflavus; assay: Antibacterial activity against Enterococcus casseliflavus CIP 103018 after 18 hrs by agar dilution method; settings: CIP 103018, 18 h; method in brief: as §1
Enterococcus faecium [12] = assay: Antibacterial activity against Enterococcus faecium N733 after 18 hrs by agar dilution method; settings: N733, 18 h; method in brief: as §1
Staphylococcus aureus [13] = assay: Antibacterial activity against Staphylococcus aureus CIP 5710 after 18 hrs by agar dilution method; settings: CIP 5710, 18 h; method in brief: as §1
Staphylococcus aureus [14] = assay: Antibacterial activity against Staphylococcus aureus CIP 53156 after 18 hrs by agar dilution method; settings: CIP 53156, 18 h; method in brief: as §1
Bacillus cereus [15] = assay: Antibacterial activity against Bacillus cereus N258 after 18 hrs by agar dilution method; settings: N258, 18 h; method in brief: as §1
Staphylococcus aureus [16] = assay: Antibacterial activity against Staphylococcus aureus CIP 7625 after 18 hrs by agar dilution method; settings: CIP 7625, 18 h; method in brief: as §1
Enterococcus faecium [17] = assay: Antibacterial activity against Enterococcus faecium CIP 107387 after 18 hrs by agar dilution method; settings: CIP 107387, 18 h; method in brief: as §1
Staphylococcus aureus [18] = assay: Antibacterial activity against Staphylococcus aureus CIP 53154 after 18 hrs by agar dilution method; settings: CIP 53154, 18 h; method in brief: as §1
Enterococcus faecalis [19] = assay: Antibacterial activity against Enterococcus faecalis CIP 104676 after 18 hrs by agar dilution method; settings: CIP 104676, 18 h; method in brief: as §1
Staphylococcus aureus [20] = assay: Antibacterial activity against Staphylococcus aureus CRBIP 2121 after 18 hrs by agar dilution method; settings: CRBIP 2121, 18 h; method in brief: as §1
Staphylococcus aureus [21] = assay: Antibacterial activity against Staphylococcus aureus ATCC 9144 oxford after 18 hrs by agar dilution method; method in brief: as §1
Enterococcus faecium [22] = assay: Antibacterial activity against Enterococcus faecium N823 after 18 hrs by agar dilution method; settings: N823, 18 h; method in brief: as §1
Enterococcus gallinarum [23] = assay: Antibacterial activity against Enterococcus gallinarum N492 after 18 hrs by agar dilution method; settings: N492, 18 h; method in brief: as §1
Listeria monocytogenes [24] = assay: Antibacterial activity against Listeria monocytogenes N783 after 18 hrs by agar dilution method; settings: N783, 18 h; method in brief: as §1
Enterococcus avium = assay: Antibacterial activity against Enterococcus avium CIP 104053 after 18 hrs by agar dilution method; settings: CIP 104053, 18 h; method in brief: as §1
Enterococcus gallinarum [25] = assay: Antibacterial activity against Enterococcus gallinarum CIP 105985 after 18 hrs by agar dilution method; settings: CIP 105985, 18 h; method in brief: as §1
Streptococcus agalactiae = assay: Antibacterial activity against Streptococcus agalactiae CIP 103227 after 18 hrs by agar dilution method; settings: ATCC 13813, 18 h; method in brief: as §1
Enterococcus faecalis [26] = assay: Antibacterial activity against Enterococcus faecalis N491 after 18 hrs by agar dilution method; settings: N491, 18 h; method in brief: as §1
[27] = system: Staphylococcus epidermidis; assay: Antibacterial activity against Staphylococcus epidermidis CIP 53124 after 18 hrs by agar dilution method; settings: CIP 53124, 18 h; method in brief: as §1
Mammaliicoccus sciuri = assay: Antibacterial activity against Staphylococcus sciuri N993 after 18 hrs by agar dilution method; settings: N993, 18 h; method in brief: as §1
[28] = system: Staphylococcus haemolyticus; assay: Antibacterial activity against Staphylococcus haemolyticus CIP 8156 after 18 hrs by agar dilution method; settings: CIP 8156, 18 h; method in brief: as §1
Staphylococcus aureus [29] = assay: Antibacterial activity against Staphylococcus aureus CIP 483 after 18 hrs by agar dilution method; settings: CIP 483, 18 h; method in brief: as §1
Enterococcus faecalis [30] = assay: Antibacterial activity against Enterococcus faecalis N520 after 18 hrs by agar dilution method; settings: N520, 18 h; method in brief: as §1
Enterococcus hirae = assay: Antibacterial activity against Enterococcus hirae CIP 5855 after 18 hrs by agar dilution method; settings: CIP 5855, 18 h; method in brief: as §1
Enterococcus gallinarum [31] = assay: Antibacterial activity against Enterococcus gallinarum N489 after 18 hrs by agar dilution method; settings: N489, 18 h; method in brief: as §1
[32] = system: Staphylococcus saprophyticus; assay: Antibacterial activity against Staphylococcus saprophyticus CIP 76125 after 18 hrs by agar dilution method; settings: CIP 76125, 18 h; method in brief: as §1
Bacillus cereus [33] = assay: Antibacterial activity against Bacillus cereus N190 after 18 hrs by agar dilution method; settings: N190, 18 h; method in brief: as §1
[34] = system: Staphylococcus lugdunensis; assay: Antibacterial activity against Staphylococcus lugdunensis ATCC 43809 after 18 hrs by agar dilution method; settings: ATCC 43809, 18 h; method in brief: as §1
Listeria monocytogenes [35] = assay: Antibacterial activity against Listeria monocytogenes CIP 103575 after 18 hrs by agar dilution method; settings: CIP 103575, 18 h; method in brief: as §1
Listeria monocytogenes [36] = assay: Antibacterial activity against Listeria monocytogenes N836 after 18 hrs by agar dilution method; settings: N836, 18 h; method in brief: as §1
Enterococcus faecalis [37] = assay: Antibacterial activity against Enterococcus faecalis CIP 103214 after 18 hrs by agar dilution method; settings: CIP 103214, 18 h; method in brief: as §1
Staphylococcus aureus [38] = assay: Antibacterial activity against Staphylococcus aureus ATCC 25923 after 18 hrs by agar dilution method; settings: ATCC 25923, 18 h; method in brief: as §1

SMILES: CC1(C)S[C@@H]2[C@H](NC(=O)[C@H](N)c3ccc(O)cc3)C(=O)N2[C@H]1C(=O)O [AMOXICILLIN]
- MIC [1]: 88 µM (≈ 32.2 µg/mL)
- MIC (Enterococcus durans): 1.4 µM (≈ 0.512 µg/mL)
- MIC [2]: 0.7 µM (≈ 0.256 µg/mL)
- MIC (Enterococcus faecium [3]): 350 µM (≈ 128 µg/mL)
- MIC (Enterococcus faecalis [4]): 0.7 µM (≈ 0.256 µg/mL)
- MIC (Enterococcus faecium [5]): 0.7 µM (≈ 0.256 µg/mL)
- MIC (Listeria innocua): 0.7 µM (≈ 0.256 µg/mL)
- MIC (Bacillus spizizenii): ≤ 0.2 µM
- MIC (Listeria monocytogenes [6]): 0.7 µM (≈ 0.256 µg/mL)
- MIC (Enterococcus faecium [7]): 22 µM (≈ 8.04 µg/mL)
- MIC [8]: 0.7 µM (≈ 0.256 µg/mL)
- MIC (Corynebacterium striatum): 350 µM (≈ 128 µg/mL)
- MIC (Bacillus cereus [9]): 11 µM (≈ 4.02 µg/mL)
- MIC (Bacillus cereus [10]): 11 µM (≈ 4.02 µg/mL)
- MIC [11]: 0.7 µM (≈ 0.256 µg/mL)
- MIC (Enterococcus faecium [12]): > 350 µM
- MIC (Staphylococcus aureus [13]): 0.7 µM (≈ 0.256 µg/mL)
- MIC (Staphylococcus aureus [14]): ≤ 0.2 µM
- MIC (Bacillus cereus [15]): 11 µM (≈ 4.02 µg/mL)
- MIC (Staphylococcus aureus [16]): 0.3 µM (≈ 0.11 µg/mL)
- MIC (Enterococcus faecium [17]): 175 µM (≈ 63.9 µg/mL)
- MIC (Staphylococcus aureus [18]): 0.3 µM (≈ 0.11 µg/mL)
- MIC (Enterococcus faecalis [19]): 1.4 µM (≈ 0.512 µg/mL)
- MIC (Staphylococcus aureus [20]): 175 µM (≈ 63.9 µg/mL)
- MIC (Staphylococcus aureus [21]): ≤ 0.2 µM
- MIC (Enterococcus faecium [22]): 350 µM (≈ 128 µg/mL)
- MIC (Enterococcus gallinarum [23]): 0.7 µM (≈ 0.256 µg/mL)
- MIC (Listeria monocytogenes [24]): 0.7 µM (≈ 0.256 µg/mL)
- MIC (Enterococcus avium): 0.7 µM (≈ 0.256 µg/mL)
- MIC (Enterococcus gallinarum [25]): 1.4 µM (≈ 0.512 µg/mL)
- MIC (Streptococcus agalactiae): ≤ 0.2 µM
- MIC (Enterococcus faecalis [26]): 0.7 µM (≈ 0.256 µg/mL)
- MIC [27]: ≤ 0.2 µM
- MIC (Mammaliicoccus sciuri): 0.7 µM (≈ 0.256 µg/mL)
- MIC [28]: ≤ 0.2 µM
- MIC (Staphylococcus aureus [29]): 0.3 µM (≈ 0.11 µg/mL)
- MIC (Enterococcus faecalis [30]): 3 µM (≈ 1.1 µg/mL)
- MIC (Enterococcus hirae): 1.4 µM (≈ 0.512 µg/mL)
- MIC (Enterococcus gallinarum [31]): 0.7 µM (≈ 0.256 µg/mL)
- MIC [32]: 0.7 µM (≈ 0.256 µg/mL)
- MIC (Bacillus cereus [33]): 44 µM (≈ 16.1 µg/mL)
- MIC [34]: 0.7 µM (≈ 0.256 µg/mL)
- MIC (Listeria monocytogenes [35]): 0.7 µM (≈ 0.256 µg/mL)
- MIC (Listeria monocytogenes [36]): 0.7 µM (≈ 0.256 µg/mL)
- MIC (Enterococcus faecalis [37]): 1.4 µM (≈ 0.512 µg/mL)
- MIC (Staphylococcus aureus [38]): 0.3 µM (≈ 0.11 µg/mL)
